The source made the active and inactive calls. The rule behind the calls is not given here.
How the values were obtained:
Kasumi 1 = assay: Antiproliferative activity against human Kasumi-1 cells after 72 hrs by resazurin dye-based assay; type: functional, cell-based; settings: Kasumi 1, 72 h
Outline: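 KASUMI-1 cells incubated with compounds for 72 hr; viability read with resazurin reagent. IC50 taken as the mean of three experiments, each run in duplicate.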

Homo sapiens [1] = organism: Homo sapiens; assay: Selectivity ratio of IC50 for human recombinant full length C-terminal His-tagged HDAC3 (1 to 428 residues)/N-terminal GST-tagged NCOR2 (395 to 489 residues) to IC50 for recombinant N-terminal GST-tagged human HDAC6 (1 to 1215 residues)
Histone deacetylase 1 = Histone deacetylase 1 (Homo sapiens, UniProt Q13547); assay: Inhibition of recombinant full length C-terminal FLAG/His-tagged human HDAC1 (1 to 482 residues) expressed in sf21 cells using RHK-K(Ac)-AMC as substrate by fluorimetric assay
[2] = target: Histone deacetylase 3/Nuclear receptor corepressor 2 (HDAC3/NCoR2) (Homo sapiens, UniProt O15379); type: cell-based
Histone deacetylase 11 = target: T1, Histone deacetylase 11 (Homo sapiens, UniProt Q96DB2); assay: Inhibition of recombinant C-terminal His-tagged human HDAC11 (1 to 347 residues) expressed in Baculovirus infected insect cells using RHKK-Ac as substrate by fluorimetric assay
T1 sequence (Q96DB2 whole entry): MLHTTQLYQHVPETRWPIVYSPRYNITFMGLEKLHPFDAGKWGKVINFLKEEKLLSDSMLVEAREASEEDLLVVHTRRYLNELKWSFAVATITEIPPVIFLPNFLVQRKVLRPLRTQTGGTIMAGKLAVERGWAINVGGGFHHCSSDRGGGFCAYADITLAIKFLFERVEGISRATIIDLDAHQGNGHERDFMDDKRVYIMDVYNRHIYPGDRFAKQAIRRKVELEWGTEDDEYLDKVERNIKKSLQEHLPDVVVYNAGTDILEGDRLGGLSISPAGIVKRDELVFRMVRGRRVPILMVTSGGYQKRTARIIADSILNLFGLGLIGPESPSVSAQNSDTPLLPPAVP

Histone deacetylase 8 = target: T2, Histone deacetylase 8 (Homo sapiens, UniProt Q9BY41); assay: Inhibition of recombinant C-terminal His-tagged human HDAC8 (1 to 377 residues) expressed in Baculovirus infected insect cells using RHK-K(Ac)-AMC as substrate by fluorimetric assay
T2 sequence (Q9BY41 whole entry): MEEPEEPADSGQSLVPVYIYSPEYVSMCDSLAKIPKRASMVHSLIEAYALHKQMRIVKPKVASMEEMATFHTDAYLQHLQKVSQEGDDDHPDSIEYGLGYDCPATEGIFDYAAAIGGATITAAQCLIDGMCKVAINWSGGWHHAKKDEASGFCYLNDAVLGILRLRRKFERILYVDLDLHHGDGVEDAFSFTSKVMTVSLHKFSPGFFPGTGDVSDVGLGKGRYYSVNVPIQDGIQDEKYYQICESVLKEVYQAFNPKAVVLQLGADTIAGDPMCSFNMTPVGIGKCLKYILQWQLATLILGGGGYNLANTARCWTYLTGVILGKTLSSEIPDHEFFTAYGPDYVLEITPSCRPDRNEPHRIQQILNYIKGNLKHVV

Homo sapiens [3] = organism: Homo sapiens; assay: Selectivity ratio of IC50 for recombinant full length C-terminal FLAG/His-tagged human HDAC1 (1 to 482 residues) to IC50 for recombinant N-terminal GST-tagged human HDAC6 (1 to 1215 residues)
[4] = target: T3, Protein deacetylase HDAC6 (Homo sapiens, UniProt Q9UBN7); assay: Inhibition of recombinant N-terminal GST-tagged human HDAC6 (1 to 1215 residues) expressed in Baculovirus infected insect cells using RHKK-Ac as substrate by fluorimetric assay
T3 sequence (Q9UBN7 whole entry): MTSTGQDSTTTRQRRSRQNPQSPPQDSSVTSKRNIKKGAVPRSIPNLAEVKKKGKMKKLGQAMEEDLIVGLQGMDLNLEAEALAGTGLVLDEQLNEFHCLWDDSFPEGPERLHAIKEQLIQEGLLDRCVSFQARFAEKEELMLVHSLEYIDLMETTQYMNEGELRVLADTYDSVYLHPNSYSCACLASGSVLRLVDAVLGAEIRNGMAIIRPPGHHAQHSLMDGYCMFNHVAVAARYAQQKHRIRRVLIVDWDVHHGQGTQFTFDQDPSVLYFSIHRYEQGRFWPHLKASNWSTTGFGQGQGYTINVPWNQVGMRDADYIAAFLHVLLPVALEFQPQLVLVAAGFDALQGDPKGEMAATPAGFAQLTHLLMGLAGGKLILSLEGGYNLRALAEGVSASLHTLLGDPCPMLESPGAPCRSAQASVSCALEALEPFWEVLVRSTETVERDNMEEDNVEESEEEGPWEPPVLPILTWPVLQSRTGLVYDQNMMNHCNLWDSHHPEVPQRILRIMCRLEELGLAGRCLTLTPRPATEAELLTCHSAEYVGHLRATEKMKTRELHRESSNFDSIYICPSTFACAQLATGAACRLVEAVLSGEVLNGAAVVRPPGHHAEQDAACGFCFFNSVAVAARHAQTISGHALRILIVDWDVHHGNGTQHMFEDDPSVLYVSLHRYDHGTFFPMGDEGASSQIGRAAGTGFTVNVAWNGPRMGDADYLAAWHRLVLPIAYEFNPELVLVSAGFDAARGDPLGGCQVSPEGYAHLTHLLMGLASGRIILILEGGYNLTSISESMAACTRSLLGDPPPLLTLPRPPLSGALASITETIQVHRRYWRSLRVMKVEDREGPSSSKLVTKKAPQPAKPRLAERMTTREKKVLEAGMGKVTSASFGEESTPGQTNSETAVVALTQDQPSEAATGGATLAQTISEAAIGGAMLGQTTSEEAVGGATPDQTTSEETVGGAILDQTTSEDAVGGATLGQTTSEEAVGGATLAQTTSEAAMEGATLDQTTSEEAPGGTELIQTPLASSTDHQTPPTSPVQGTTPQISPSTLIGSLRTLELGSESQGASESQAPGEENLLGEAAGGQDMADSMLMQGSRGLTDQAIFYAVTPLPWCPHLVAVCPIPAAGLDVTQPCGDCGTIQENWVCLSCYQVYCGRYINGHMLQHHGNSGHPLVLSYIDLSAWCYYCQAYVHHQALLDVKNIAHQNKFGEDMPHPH

Homo sapiens [5] = organism: Homo sapiens; assay: Selectivity ratio of IC50 for human HDAC1 to IC50 for human HDAC6
[6] = target: T3, Protein deacetylase HDAC6; assay: Inhibition of human HDAC6 using (Z-(Ac)Lys-AMC) as substrate after 90 mins by fluorescence analysis
Danio rerio = assay: Antiangiogenic activity in zebrafish embryo assessed as effect on blood vessel development at 10 uM administered from 24 to 50 hrs post fertilization for 24 hrs and measured after 72 hrs by alkaline phosphatase assay; type: functional, organism-based
Outline: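 Zebrafish embryos exposed at 10 µM from 24–50 hpf alongside vehicle-only controls; at 72 hpf embryos stained with alkaline phosphatase to visualise blood vessels.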

[7] = Drug uptake in human A549 cells lysosome at 1 uM after 2 hrs by naphthalimide/Lysotracker Deep Red dye-based inverted light fluorescence confocal microscopic analysis; type: ADME, subcellular; settings: a549, 2 h
[8] = Drug uptake in human A549 cells lysosome at 1 uM after 2 hrs by Lyso-tracker red-based inverted light fluorescence confocal microscopic analysis; settings: a549, 2 h
[9] = Drug uptake in human A549 cells cytoplasm at 1 uM after 2 hrs by naphthalimide dye-based inverted light fluorescence confocal microscopic analysis; type: ADME, subcellular; settings: a549, 2 h
Outline: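 A549 cells incubated 2 hours with compound at 1 µM; intracellular distribution imaged by confocal microscopy with 405 nm laser excitation, emission collected at 460–560 nm.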

Chain of Histone deacetylase 3/Nuclear receptor corepressor 2 (HDAC3/NCoR2) (O15379 whole entry, the tested form may be a part): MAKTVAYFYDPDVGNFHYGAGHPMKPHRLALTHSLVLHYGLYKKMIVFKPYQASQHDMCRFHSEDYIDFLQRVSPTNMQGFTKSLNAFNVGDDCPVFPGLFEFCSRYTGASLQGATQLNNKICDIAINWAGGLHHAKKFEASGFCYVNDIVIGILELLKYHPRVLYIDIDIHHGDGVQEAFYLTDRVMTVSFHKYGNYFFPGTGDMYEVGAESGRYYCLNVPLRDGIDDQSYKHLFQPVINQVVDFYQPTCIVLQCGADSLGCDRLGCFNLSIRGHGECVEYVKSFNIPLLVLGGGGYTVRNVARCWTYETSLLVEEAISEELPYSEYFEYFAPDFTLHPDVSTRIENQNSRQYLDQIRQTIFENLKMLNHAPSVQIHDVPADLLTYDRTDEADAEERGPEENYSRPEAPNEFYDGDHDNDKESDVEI
Chain of Histone deacetylase 3/Nuclear receptor corepressor 2 (HDAC3/NCoR2) (Q9Y618 whole entry, further chain, the tested form may be a part): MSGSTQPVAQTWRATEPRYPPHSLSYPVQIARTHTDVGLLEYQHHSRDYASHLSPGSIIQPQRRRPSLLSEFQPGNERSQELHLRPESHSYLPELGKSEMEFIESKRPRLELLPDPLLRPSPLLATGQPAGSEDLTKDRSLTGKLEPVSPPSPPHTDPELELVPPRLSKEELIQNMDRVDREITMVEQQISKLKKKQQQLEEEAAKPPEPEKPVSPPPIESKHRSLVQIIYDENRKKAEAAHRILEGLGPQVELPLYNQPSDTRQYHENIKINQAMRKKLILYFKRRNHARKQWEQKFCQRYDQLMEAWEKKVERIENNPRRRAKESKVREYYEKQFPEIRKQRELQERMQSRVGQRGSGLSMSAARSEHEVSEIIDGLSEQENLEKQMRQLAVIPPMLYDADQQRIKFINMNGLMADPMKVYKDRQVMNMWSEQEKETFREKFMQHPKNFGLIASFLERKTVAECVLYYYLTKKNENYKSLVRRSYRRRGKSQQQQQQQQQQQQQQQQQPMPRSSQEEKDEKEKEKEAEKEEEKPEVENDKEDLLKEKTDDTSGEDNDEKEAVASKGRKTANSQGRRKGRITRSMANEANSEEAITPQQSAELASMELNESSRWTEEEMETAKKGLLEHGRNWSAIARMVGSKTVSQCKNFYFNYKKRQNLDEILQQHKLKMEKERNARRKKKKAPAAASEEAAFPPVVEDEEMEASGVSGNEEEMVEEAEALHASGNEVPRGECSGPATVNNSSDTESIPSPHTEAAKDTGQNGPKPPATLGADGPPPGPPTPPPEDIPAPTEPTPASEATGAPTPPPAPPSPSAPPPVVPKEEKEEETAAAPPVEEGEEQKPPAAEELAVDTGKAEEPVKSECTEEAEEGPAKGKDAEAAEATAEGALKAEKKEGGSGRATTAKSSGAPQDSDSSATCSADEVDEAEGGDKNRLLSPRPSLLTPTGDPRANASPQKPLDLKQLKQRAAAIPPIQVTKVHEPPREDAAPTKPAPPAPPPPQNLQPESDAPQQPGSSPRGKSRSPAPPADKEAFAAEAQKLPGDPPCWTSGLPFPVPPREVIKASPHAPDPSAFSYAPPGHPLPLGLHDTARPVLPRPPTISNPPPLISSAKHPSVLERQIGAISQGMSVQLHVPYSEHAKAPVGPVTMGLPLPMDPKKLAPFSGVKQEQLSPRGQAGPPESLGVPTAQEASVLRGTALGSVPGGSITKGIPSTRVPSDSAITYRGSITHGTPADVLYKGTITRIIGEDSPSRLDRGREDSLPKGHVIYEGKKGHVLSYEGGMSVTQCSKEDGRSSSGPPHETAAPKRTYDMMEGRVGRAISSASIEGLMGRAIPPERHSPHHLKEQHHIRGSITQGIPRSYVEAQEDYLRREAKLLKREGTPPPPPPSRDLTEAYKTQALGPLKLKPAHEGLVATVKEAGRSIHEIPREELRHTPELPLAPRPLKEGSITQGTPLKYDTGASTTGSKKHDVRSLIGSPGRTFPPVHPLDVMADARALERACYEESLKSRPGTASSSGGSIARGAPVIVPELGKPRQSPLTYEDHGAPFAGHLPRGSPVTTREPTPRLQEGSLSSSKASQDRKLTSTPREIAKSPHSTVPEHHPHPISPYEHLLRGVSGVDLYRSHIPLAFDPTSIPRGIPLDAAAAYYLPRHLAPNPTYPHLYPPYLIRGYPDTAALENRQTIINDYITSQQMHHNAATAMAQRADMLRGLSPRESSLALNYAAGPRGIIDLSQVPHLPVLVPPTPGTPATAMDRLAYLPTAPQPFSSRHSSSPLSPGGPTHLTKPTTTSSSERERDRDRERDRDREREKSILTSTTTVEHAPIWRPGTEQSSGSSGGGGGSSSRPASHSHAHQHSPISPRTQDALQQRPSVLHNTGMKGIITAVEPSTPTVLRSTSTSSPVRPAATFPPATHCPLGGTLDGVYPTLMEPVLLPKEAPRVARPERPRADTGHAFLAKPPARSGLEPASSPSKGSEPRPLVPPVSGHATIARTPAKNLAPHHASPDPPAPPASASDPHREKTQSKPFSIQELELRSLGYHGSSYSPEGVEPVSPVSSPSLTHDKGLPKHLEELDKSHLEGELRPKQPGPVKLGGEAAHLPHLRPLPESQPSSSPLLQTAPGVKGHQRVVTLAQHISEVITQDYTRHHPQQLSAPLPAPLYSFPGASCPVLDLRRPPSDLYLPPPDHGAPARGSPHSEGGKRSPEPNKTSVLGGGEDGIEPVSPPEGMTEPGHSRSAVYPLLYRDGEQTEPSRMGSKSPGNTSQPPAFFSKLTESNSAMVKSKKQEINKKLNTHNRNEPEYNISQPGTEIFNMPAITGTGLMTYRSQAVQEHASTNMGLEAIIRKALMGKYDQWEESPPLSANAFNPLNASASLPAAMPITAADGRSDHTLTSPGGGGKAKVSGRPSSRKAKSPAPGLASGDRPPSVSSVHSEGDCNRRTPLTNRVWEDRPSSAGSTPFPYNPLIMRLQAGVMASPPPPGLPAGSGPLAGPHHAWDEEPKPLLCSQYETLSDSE
Chain of Histone deacetylase 1 (Q13547 whole entry, the tested form may be a part): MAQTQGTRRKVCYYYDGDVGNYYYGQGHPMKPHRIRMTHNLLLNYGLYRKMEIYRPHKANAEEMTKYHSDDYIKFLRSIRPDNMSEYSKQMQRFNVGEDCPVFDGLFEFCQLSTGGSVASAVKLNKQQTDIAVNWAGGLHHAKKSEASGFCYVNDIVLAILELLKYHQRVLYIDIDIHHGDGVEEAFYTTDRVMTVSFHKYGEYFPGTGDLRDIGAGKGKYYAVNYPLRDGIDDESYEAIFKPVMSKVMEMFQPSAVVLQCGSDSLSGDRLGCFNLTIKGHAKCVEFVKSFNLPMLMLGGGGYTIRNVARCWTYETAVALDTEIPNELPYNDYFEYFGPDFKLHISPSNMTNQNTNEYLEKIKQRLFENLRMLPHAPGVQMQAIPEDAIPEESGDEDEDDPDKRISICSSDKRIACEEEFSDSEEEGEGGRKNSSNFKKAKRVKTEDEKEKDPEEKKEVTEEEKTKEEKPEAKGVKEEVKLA

| Structure (SMILES) | Ratio IC50 (Homo sapiens [1]) | IC50 (Histone deacetylase 1) | IC50 [2] | IC50 (Histone deacetylase 11) | IC50 (Histone deacetylase 8) | Ratio IC50 (Homo sapiens [3]) | IC50 [4] | Ratio IC50 (Homo sapiens [5]) | IC50 [6] | Activity (Danio rerio) | Drug uptake [7] | Drug uptake [8] | Drug uptake [9] | IC50 (Kasumi 1) |
| --- | --- | --- | --- | --- | --- | --- | --- | --- | --- | --- | --- | --- | --- | --- |
| O=C(CCCCCN1C(=O)c2cccc3c([N+](=O)[O-])ccc(c23)C1=O)NO | 284 | 630 nM | 1620 nM | 1020 nM | 620 nM | 111 | 5.7 nM | – | – | – | – | – | – | 570 nM |
| O=C(NO)c1ccc(CNC(=O)c2cc(Cn3c4ccccc4c4ccccc43)on2)cc1 | – | – | – | – | – | – | – | 490 | 0.61 nM | – | – | – | – | – |
| O=C(CCCCCN1C(=O)c2cccc3c(Nc4ccccc4)ccc(c23)C1=O)NO | 36 | 2380 nM | 470 nM | 190 nM | 4090 nM | 183 | 13 nM | – | – | – | – | – | – | 280 nM |
| CC(/C=C/C(=O)NO)=C\[C@@H](C)C(=O)c1ccc(N(C)C)cc1 | – | – | – | – | – | – | – | – | – | Active | – | – | – | – |
| Nc1ccccc1NC(=O)CCCCCN1C(=O)c2cccc3cccc(c23)C1=O | – | 740 nM | 200 nM | 9350 nM | > 10000 nM | – | > 10000 nM | – | – | – | – | – | – | 1090 nM |
| CN(Cc1ccccc1)c1ccc2c3c(cccc13)C(=O)N(CCCCCC(=O)NO)C2=O | 72 | 2380 nM | 700 nM | 1220 nM | 1400 nM | 245 | 9.7 nM | – | – | – | – | – | – | 810 nM |
| O=C(CCCCCN1C(=O)c2cccc3cccc(c23)C1=O)NO | – | – | – | – | – | – | – | – | – | Active | – | – | – | 490 nM |

Continued, in another order:

| Ratio IC50 (Homo sapiens [1]) | IC50 (Histone deacetylase 1) | IC50 [2] | IC50 (Histone deacetylase 11) | IC50 (Histone deacetylase 8) | Ratio IC50 (Homo sapiens [3]) | IC50 [4] | Ratio IC50 (Homo sapiens [5]) | IC50 [6] | Activity (Danio rerio) | Drug uptake [7] | Drug uptake [8] | Drug uptake [9] | Structure (SMILES) | IC50 (Kasumi 1) |
| --- | --- | --- | --- | --- | --- | --- | --- | --- | --- | --- | --- | --- | --- | --- |
| – | 430 nM | 290 nM | 8120 nM | > 10000 nM | – | > 10000 nM | – | – | – | Active | Active | Active | Nc1ccccc1NC(=O)CCCCCN1C(=O)c2cccc3c(N4CCOCC4)ccc(c23)C1=O | 640 nM |
| 39 | 3060 nM | 550 nM | 210 nM | 4070 nM | 219 | 14 nM | – | – | – | – | – | – | O=C(CCCCCN1C(=O)c2cccc3c(Nc4cccc(F)c4)ccc(c23)C1=O)NO | 320 nM |
| 27 | 1430 nM | 320 nM | 290 nM | 1810 nM | 119 | 12 nM | 120 | 12 nM | – | – | – | – | O=C(CCCCCN1C(=O)c2cccc3c(N4CCOCC4)ccc(c23)C1=O)NO | 290 nM |

Source: ChEMBL document CHEMBL4325904 (Eur J Med Chem, 2019)
